Measured values of several laboratories.
Each line is one published result; the experiments were not run side by side.
Target: Tyrosine-protein kinase ABL2 (ABL2, Homo sapiens, UniProt P42684)

COc1cnc(Nc2cccc(S(N)(=O)=O)c2)nc1N1CCN(c2ccccc2)CC1 — remaining binding (binding, competition with immobilised ligand; 1 µM): 98%
CCN(CC)CCNC(=O)c1c(C)[nH]c(/C=C2\C(=O)Nc3ccc(F)cc32)c1C — remaining binding (cell-free assay, competition with immobilised ligand; 0.1 µM): 92%
COc1cccc(CNC(=O)c2nc3scc(COCc4ccc(C(=O)O)cc4)c3c(=O)[nH]2)c1 — remaining binding (cell-free assay, competition with immobilised ligand; 1 µM): 82.2%
CS(=O)(=O)CCNCc1ccc(-c2ccc3ncnc(Nc4ccc(OCc5cccc(F)c5)c(Cl)c4)c3c2)o1 — remaining binding (cell-free assay, competition with immobilised ligand; 10 µM): 100%
C[C@@H](c1cccc(C#N)c1)n1cc(Cl)cc(C(N)=O)c1=N — remaining binding (cell-free assay, competition with immobilised ligand; 1 µM): 84%
COc1cc2ncnc(Nc3ccc(F)c(Cl)c3)c2cc1OCCCN1CCOCC1 — remaining binding (cell-free assay, competition with immobilised ligand; 10 µM): 83%
O=C(NCCCN1CCOCC1)c1ccc(Nc2nccc(-c3cc4ccccc4s3)n2)cc1 — remaining binding (binding, competition with immobilised ligand; 1 µM): 85%
CN(c1nccc(-c2cnn3ncccc23)n1)C1CC1 — remaining binding (binding; 1 µM): 99%
O=C(Nc1c[nH]nc1C(=O)NC1CCNCC1)c1cc(F)cc(F)c1 — remaining binding (binding, competition with immobilised ligand; 1 µM): 100%
Cc1cnn2ncc(-c3ccnc(N(C)C)n3)c2c1 — remaining binding (binding; 1 µM): 100%
Cc1cnc(Nc2ccc(C(=O)N3CCC(N4CCCC4)CC3)cc2)nc1-c1cc2ccccc2s1 — remaining binding (binding, competition with immobilised ligand; 1 µM): 43%
CNC(=O)Nc1ccc2c(c1)[C@@]1(CC2)OC(=O)N(CC(=O)N(Cc2ccc(F)cc2)[C@@H](C)C(F)(F)F)C1=O — remaining binding (cell-free assay, competition with immobilised ligand; 1 µM): 84%
c1cnn2ncc(-c3ccnc(N4CCC45COC5)n3)c2c1 — remaining binding (binding; 1 µM): 87%
FC(F)(F)Oc1cccc(-c2cnc3ccc(-c4ccncc4)nn23)c1 — remaining binding (cell-free assay, competition with immobilised ligand; 5 µM): 76%
Cn1nc(C(F)(F)F)cc1-c1cnc(N2CCc3cc(S(=O)(=O)Nc4c(F)cc(Cl)cc4F)cc(N4CCCC4=O)c32)nc1 — remaining binding (cell-free assay, competition with immobilised ligand; 1 µM): 100%
COc1ncc2cc3ccccc3nc2c1C#N — remaining binding (cell-free assay, competition with immobilised ligand; 5 µM): 96%
CNC(=O)c1cc(Oc2ccc(NC(=O)Nc3ccc(Cl)c(C(F)(F)F)c3)cc2)ccn1 — remaining binding (cell-free assay, competition with immobilised ligand; 0.1 µM): 97%
N#Cc1ccc(Nc2ccc3[nH]c(=O)[nH]c3c2)c(Cl)c1 — remaining binding (cell-free assay, competition with immobilised ligand; 1 µM): 93%
COc1ccnn2ncc(-c3ccnc(N(C)C)n3)c12 — remaining binding (binding; 1 µM): 86%
CS(=O)(=O)c1cc(C2(NC(=O)c3cncc4c3cnn4-c3ccc(F)cc3)CC2)ccn1 — remaining binding (cell-free assay, competition with immobilised ligand; 1 µM): 95%
CCN(CC)Cc1cc(Nc2ccnc3cc(Cl)ccc23)ccc1O — remaining binding (cell-free assay, competition with immobilised ligand; 10 µM): 100%
